Where two headings read alike, the source gives them in different places. Positions of bridges follow the written chain, without caps; N, C: chain ends. Non-standard residues stand in square brackets, D forms with d. Residues, ends and D or L forms follow the SMILES beside them. Nle = CCCC[C@H](N)C(=O)O
What was measured:
[1] = RP-HPLC capacity factor; type: physicochemical; conditions: chromatographic, Grace Vydac C-18, 20-min gradient of 16-26% acetonitrile in 20 mM HCl, 1 mL/min
[2] = target: T1, MC1 receptor (Mus musculus, UniProt Q01727); experiment: In vitro competitive binding assay against ^125I-; design: species or system murine
Outline: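 B16/F1 cells seeded at 2.5 × 10^5/well, grown overnight at 37 °C, then washed with binding medium (MEM, 25 mM HEPES pH 7.4, 0.2% BSA, 0.3 mM 1,10-phenanthroline). Incubated 2 h at 25 °C with ~30,000 cpm 125I-(Tyr2)-NDP-MSH plus test peptide at 10^-13 to 10^-6 M. Rinsed twice with ice-cold 0.2% BSA/0.01 M PBS (pH 7.4), lysed 5 min in 1 M NaOH, gamma-counted. Run in triplicate.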

[3] = target: T1, MC1 receptor; conditions: read-out: MC1 receptor binding affinity; B16/F1 cells; cited from earlier work

T1 sequence (Q01727 whole entry): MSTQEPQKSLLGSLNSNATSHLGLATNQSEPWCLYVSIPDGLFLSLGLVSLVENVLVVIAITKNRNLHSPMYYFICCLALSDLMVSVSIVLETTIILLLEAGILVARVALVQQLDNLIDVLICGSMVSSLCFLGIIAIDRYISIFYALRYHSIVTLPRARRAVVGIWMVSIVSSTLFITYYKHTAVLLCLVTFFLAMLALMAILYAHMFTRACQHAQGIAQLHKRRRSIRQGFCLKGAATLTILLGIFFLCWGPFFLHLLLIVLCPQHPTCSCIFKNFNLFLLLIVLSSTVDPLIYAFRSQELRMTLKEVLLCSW

| Capacity factor (k') [1] | IC50 [2] | Compound | IC50 [3] |
| --- | --- | --- | --- |
| 3.77 | 0.82 ± 0.06 nM | CC(C)[C@H](NC(=O)[C@@H]1CCCN1C(=O)[C@H](CCCNC(=N)N)NC(=O)[C@H](CS)NC(=O)[C@H](Cc1c[nH]c2ccccc12)NC(=O)[C@H](CCCNC(=N)N)NC(=O)[C@@H](Cc1ccccc1)NC(=O)[C@H](Cc1c[nH]cn1)NC(=O)[C@H](CCC(=O)O)NC(=O)[C@H](CS)NC(=O)[C@H](CS)NC(=O)[C@H](CCCCN)NC(=O)[C@@H]1CC(=O)N[C@@H](CCCNC(=N)N)C(=O)N[C@@H](Cc2ccccc2)C(=O)N[C@@H](CC(=O)O)C(=O)N[C@H](Cc2ccc(O)cc2)C(=O)N1)C(N)=O [RFD-Lys-(Arg^11)CCMSH] (RFD[dY]DKCCEH[dF]RWCRPV-NH2; lactam N-5) |  |
|  | 1.35 ± 0.08 nM | CC(C)[C@H](NC(=O)[C@@H]1CCCN1C(=O)[C@H](CCCNC(=N)N)NC(=O)[C@H](CS)NC(=O)[C@H](Cc1c[nH]c2ccccc12)NC(=O)[C@H](CCCNC(=N)N)NC(=O)[C@@H](Cc1ccccc1)NC(=O)[C@H](Cc1c[nH]cn1)NC(=O)[C@H](CCC(=O)O)NC(=O)[C@H](CS)NC(=O)[C@H](CS)NC(=O)[C@H](CCCCN)NC(=O)[C@@H]1CC(=O)N[C@@H](CCCNC(=N)N)C(=O)N[C@H](Cc2ccccc2)C(=O)N[C@@H](CC(=O)O)C(=O)N[C@H](Cc2ccc(O)cc2)C(=O)N1)C(N)=O [RfD-Lys-(Arg^11)CCMSH] (R[dF]D[dY]DKCCEH[dF]RWCRPV-NH2; lactam N-5) |  |
| 4.36 | 2.99 ± 0.26 nM | CCCC[C@@H]1NC(=O)[C@H](CCCNC(=N)N)NC(=O)C[C@@H](C(=O)N[C@@H](CCCCN)C(=O)N[C@@H](CS)C(=O)N[C@@H](CS)C(=O)N[C@@H](CCC(=O)O)C(=O)N[C@@H](Cc2c[nH]cn2)C(=O)N[C@H](Cc2ccccc2)C(=O)N[C@@H](CCCNC(=N)N)C(=O)N[C@@H](Cc2c[nH]c3ccccc23)C(=O)N[C@@H](CS)C(=O)N[C@@H](CCCNC(=N)N)C(=O)N2CCC[C@H]2C(=O)N[C@H](C(N)=O)C(C)C)NC(=O)[C@@H](Cc2ccc(O)cc2)NC(=O)[C@H](CC(=O)O)NC1=O [RNleD-Lys-(Arg^11)CCMSH] (R[Nle]D[dY]DKCCEH[dF]RWCRPV-NH2; lactam N-5) |  |
| 2.19 | 1.3 ± 0.36 nM | CC(C)[C@H](NC(=O)[C@@H]1CCCN1C(=O)[C@H](CCCNC(=N)N)NC(=O)[C@H](CS)NC(=O)[C@H](Cc1c[nH]c2ccccc12)NC(=O)[C@H](CCCNC(=N)N)NC(=O)[C@@H](Cc1ccccc1)NC(=O)[C@H](Cc1c[nH]cn1)NC(=O)[C@H](CCC(=O)O)NC(=O)[C@H](CS)NC(=O)[C@H](CS)NC(=O)[C@H](CCCCN)NC(=O)[C@@H]1CC(=O)N[C@@H](CCCNC(=N)N)C(=O)N[C@@H](CO)C(=O)N[C@@H](CC(=O)O)C(=O)N[C@H](Cc2ccc(O)cc2)C(=O)N1)C(N)=O [RSD-Lys-(Arg^11)CCMSH, c[Arg-Ser-Asp-DTyr-Asp]-Lys-Cys-Cys-Glu-His-DPhe-Arg-Trp-Cys-Arg-Pro-Val-NH2] (RSD[dY]DKCCEH[dF]RWCRPV-NH2; lactam N-5) |  |
|  |  | RGD-Lys-(Arg^11)CCMSH: cyclic RGD motif {Arg-Gly-Asp-DTyr-Asp} attached to [Cys^3,4,10, D-Phe^7, Arg^11]α-MSH3-13 peptide via a lysine linker (RGDYDKCCEHFRWCRPV; lactam cycle c[Arg1-Gly-Asp-dTyr-Asp5]; (Arg1 alpha-amine to Asp5 side-chain carboxyl); D-Tyr4; D-Phe11; C-terminal amide; Lys6 linker) | 2.1 nM |
